The campaign covered roughly 2,400 compounds. About 1,200 (50%) were called active. The set was probably picked from earlier hits. Only a sample is shown. Values without a mark were called inactive.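 How the source made its calls: active means activation above the run cutoff, the mean activation over all tested wells plus 3 SD (cut at about 12% in these data); inactive means the rest.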
Assay: nonselective calcium mobilization agonists, CHO-Ga16 cells, counter-screen for hTAAR1 agonist project, cell-based, fluorescence, CHO-Ga16 parental line (AID 651787)
Conditions: Fluo-8 calcium fluorescence, at 3 µM, active compounds read high, normalized to maximal ATP response, DMSO zero
In short: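 Assay system: Gα16-overexpressing parental CHO cells; read-out basis: percent activation from max/basal fluorescence ratio; schedule: 17-24 h seeding, dye 75 min 37 °C, 30 min RT; control set: DMSO (0%) and EC100 ATP (100%); signal: kinetic Fluo-8 calcium fluorescence, ex 470-495/em 515-575 nm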

Row | SMILES | activation
1 | OC(CNCCc1ccc(Cl)cc1Cl)COc1ccccc1 (stereo not given) | 17.8% (active)
2 | COCCCn1c(Cc2csc(Nc3cccc(Cl)c3)n2)nnc1SCC(=O)OC1CCCCC1 | 3.91%
3 | Cc1ccccc1-c1nc(CS(=O)(=O)CC(=O)N2CCc3ccccc3C2)c(C)o1 | 5.05%
4 | CN(C)c1ccc(/C=C2\NC(=S)N(Cc3ccccc3)C2=O)cc1 | 67.4% (active)
5 | O=C(N[C@H](C(=O)N1CCC[C@H]1C(=O)NCCc1ccccc1Cl)c1ccccc1)c1ccccc1 | 1.78%
6 | Cc1cc(C)c2cc(C#N)c(N3CCNCC3)nc2c1 | -0.65%
7 | O=C(NCCc1ccccc1)/C(=C\c1ccc([N+](=O)[O-])cc1)NC(=O)c1ccccc1 | 2.11%
8 | C#CCOc1ccc(/C=C2/C(=O)NN(c3ccccc3)C2=O)cc1OC | 45.9% (active)
9 | COc1ccc2c(c1)OC(O)(C(F)(F)C(F)F)CC2=O (stereo not given) | 27.7% (active)
10 | Nc1nnn(CC(=O)N/N=C/c2ccccc2)n1 | -0.59%
11 | CCCCCc1c(-c2cccc(Br)c2)ncn1CCc1ccccc1OC | 10.8%
12 | CN(C)CCCN(C(=O)c1ccc(S(=O)(=O)N2CCCCCC2)cc1)c1nc2ccc(Br)cc2s1 | 36.2% (active)
13 | C[C@H](NC(=O)c1ccccc1)C(=O)OCC(=O)c1c[nH]c2ccccc12 | 0%
14 | Cc1ccc(Sc2cc(N3CCOCC3)nc(-c3ccccc3)n2)cc1 | 4.27%
15 | O=C(O)C1C2C=CC(O2)C1C(=O)NCCc1cccc(Cl)c1 (stereo not given) | 2.07%
16 | COc1cccc(N(CC(=O)N2CCc3ccccc3C2)S(C)(=O)=O)c1 | 1.72%
17 | COc1ccc(OC)c(C(c2nnnn2C(C)(C)C)N2CCc3ccccc3C2)c1 (stereo not given) | -0.7%
18 | O=Cc1c(NCCc2cccc(F)c2)c2ccccc2[nH]c1=O | 2.77%
19 | COc1ccc2cc(-c3[nH]ncc3CNCCn3nc(C)cc3C)ccc2c1 | 0.78%
20 | CCCCc1c(-c2ccc(Cl)cc2)ncn1CCc1ccccc1OC | 16.1% (active)
21 | Cc1c(CNCCc2ccccc2)c(C(=O)O)c(C)n1-c1ccccc1 | 1.76%
22 | COc1cccc(-c2cnc(OC(C)(C)C)nc2OC(C)(C)C)c1 | 14.5% (active)
23 | O=C(CNC(=O)c1ccccc1F)OCC(=O)c1c[nH]c2ccccc12 | 2.13%
24 | Cc1cc2nc3c(=O)[nH]c(=O)nc-3n(C[C@H](O)[C@H](O)[C@H](O)CO)c2cc1C | 138% (active)

Row | SMILES | activation
25 | O=C(Nc1ccc(F)cc1)Nc1nnc([C@H]2C[C@H](O)[C@@H](CO)O2)s1 | 4.42%
26 | Cc1ccc(O)c(NC(=S)NC(=O)COc2ccc(Br)cc2)c1 | 101% (active)
27 | COc1ccc(CC(N)c2csc(NC(=O)Cc3ccccc3)n2)cc1 (stereo not given) | 15.8% (active)
28 | Cc1ccccc1NC(=S)NC(=O)Cc1ccc(Cl)cc1 | 41.1% (active)
29 | Cn1c(=O)c(=O)n(C)c2cc(S(=O)(=O)NCCc3ccccc3)ccc21 | 0.95%
30 | O=C1C=C(c2ccc(Cl)cc2)C(=O)N1Nc1ccccc1 | 46% (active)
31 | O=C1CCCC(O)=C1C=NCCc1ccccc1 | 5.18%
32 | CCCCCc1c(-c2ccc(OC)c(OC)c2)ncn1CCc1ccccc1OC | 17.4% (active)
33 | O=C(NCCc1ccccc1)Oc1ccc(Cl)cc1 | 1.7%
34 | CC(Oc1ccc2ccccc2c1)C(=O)NNC(=S)NC(=O)c1ccco1 (stereo not given) | 75.1% (active)
35 | c1ccc2c(c1)OCC(CNc1ncnc3nc[nH]c13)O2 (stereo not given) | 170% (active)
36 | Cc1ccc(S(=O)(=O)N(CC(=O)N2CCc3ccccc3C2)c2cccc(Cl)c2)cc1 | -0.38%
37 | O=C1CCCN2N=C(SCC(=O)Nc3ccc(Br)cc3)SC2=N1 | 8.82%
38 | NC(c1ccccc1)c1csc(NC(=O)Nc2cccc(C(F)(F)F)c2)n1 (stereo not given) | 37% (active)
39 | NC(Cc1ccccc1)c1csc(Nc2cc(Oc3ccccc3)ncn2)n1 (stereo not given) | 39% (active)
40 | O=C(CCCN=C1NS(=O)(=O)c2ccccc21)OCC(=O)c1ccc(F)c(F)c1 | 51.3% (active)
41 | COc1cc(OC)c(-n2cc(-c3ccc(Cl)cc3)[nH]c2=O)cc1Cl | 74.4% (active)
42 | COc1ccc(C(=O)NC(=S)NNC(=O)CCc2ccccc2)cc1 | 87.2% (active)
43 | NC[C@H](Cc1ccccc1)NCCc1cc(C(F)(F)F)cc(C(F)(F)F)c1 | 21.6% (active)
44 | c1ccc2c(c1)C(=NC1CCCCC1)NC2=NC1CCCCC1 | 59.9% (active)
45 | c1ccc(C2CNCc3c2ccc2ccccc32)cc1 (stereo not given) | 25.6% (active)
46 | NC(=O)C1=C[C@H](c2csc3ccccc23)C[C@H](OCc2ccc(CO)cc2)O1 | 33.4% (active)
47 | CCCCC(=O)NNC(=S)NC(=O)C(c1ccccc1)c1ccccc1 | 119% (active)
48 | O=C(Nc1ccccc1)Nc1nnc(COc2ccccc2F)s1 | 8.56%

Row | SMILES | activation
49 | CCc1ccc(-c2nn(-c3ccccc3)cc2CSC(=N)N)cc1 | 26.4% (active)
50 | CCCCCC(=O)NC(=S)NNC(=O)c1ccc([N+](=O)[O-])cc1 | 91.4% (active)
51 | O=C(/C=C/[C@H]1O[C@@H](n2cnc3c(NC(=O)c4ccccc4)ncnc32)[C@H](O)[C@@H]1O)NCc1ccccc1 | 0.21%
52 | CCCCOc1ccc(CSC(=N)N)cc1[N+](=O)[O-] | 22.3% (active)
53 | O=C(CSc1nc(-c2ccco2)cc(C(F)(F)F)n1)NCc1cccs1 | 0.35%
54 | O=C(Nc1cccc(NC(=O)c2ccc(Br)cc2)c1)c1ccccc1 | 5.7%
55 | COc1ccc(C(=O)NNC(=S)NC(=O)c2ccccc2)cc1 | 94.4% (active)
56 | O=C(NNC(=S)NC(=O)c1cn(-c2ccccc2)nc1-c1ccccc1)c1ccncc1 | 79.1% (active)
57 | CC(=O)Nc1ccccc1Sc1ccc2c3c(cccc13)C(=O)N(c1ccc(C)cc1)C2=O | 0.61%
58 | CCCCc1c(-c2ccc(Br)cc2)ncn1CCc1ccccc1OC | 13.2% (active)
59 | O=C(O)C1CC=CCC1C(=O)NCCc1ccccc1 (stereo not given) | 0.16%
60 | O=C(NCCc1ccccc1)C(=O)NCC1OCCN1S(=O)(=O)c1cccs1 (stereo not given) | 1.98%
61 | c1ccc(CCN2CN=C(Nc3nc4ccccc4o3)NC2)cc1 | 0.14%
62 | Cc1onc(-c2ccccc2)c1C(=O)NNC(=S)NC(=O)c1ccc(F)cc1 | 105% (active)
63 | CCCC1CCC(=NNC(=S)NCCc2ccccc2)CC1 (stereo not given) | 14.1% (active)
64 | COc1cc(OC)cc(C(=O)N[C@H](C(=O)OCC(=O)NC(C)c2ccccc2)C(C)C)c1 (stereo not given in full) | 24.2% (active)
65 | c1ccc(Nc2nc(N3CCOCC3)c3ccccc3n2)cc1 | 14.2% (active)
66 | N#Cc1ccc(OCCCN2CCC(C(O)(c3ccccc3)c3ccccc3)CC2)c(F)c1 | 21.1% (active)
67 | S=C(Nc1ccc(Br)cc1)NC1CCN(Cc2ccccc2)CC1 | 22.9% (active)
68 | c1ccc(-c2csc(N3CCc4ccccc4C3)n2)cc1 | 0.58%
69 | CCOC(=O)Cc1csc(NC(=O)Nc2ccccc2)n1 | 10.9%
70 | CCCOc1ccc(-c2c(C(=O)N/N=C/c3ccco3)nnn2-c2nonc2N)cc1 | 39.5% (active)
71 | O=[N+]([O-])c1cc(S(=O)(=O)NCCc2ccccn2)ccc1Cl | 2.99%
72 | O=C(Cc1ccc(Cl)cc1)NC(=S)Nc1ccccc1O | 103% (active)

Row | SMILES | activation
73 | COc1ccc(C(=O)NC(=S)NNC(=O)c2c(-c3ccccc3)noc2C)cc1 | 68.8% (active)
74 | O=C(Nc1ccc(Cl)cc1)N1CCc2[nH]c3ccccc3c2C1 | 1.95%
75 | O=C(COC(=O)Cc1ccccc1F)NCCc1ccccc1 | 0.47%
76 | Fc1ccc(NC(=S)N2CCc3[nH]c4ccccc4c3C2)cc1 | 11.5% (active)
77 | CC(NC(=O)c1cc(-c2ccccc2)on1)c1ccccc1 (stereo not given) | 37.5% (active)
78 | Cc1ccc(NC(=O)CCN2CCc3ccccc3C2)cc1 | 10.8%
79 | CCC(c1nnnn1Cc1ccco1)N(CCc1ccccc1)Cc1cc2cccc(C)c2[nH]c1=O (stereo not given) | 8.41%
80 | CCc1ccccc1S(=O)(=O)Cc1ccc(C(=O)NCCc2ccccc2)o1 | 5.88%
81 | CCC(c1nnnn1Cc1ccco1)N(CCc1ccccc1)Cc1cc2ccc(OC)cc2[nH]c1=O (stereo not given) | 4.24%
82 | CSc1nc(N)c(C#N)c(-c2ccccc2Cl)c1C#N | 54.2% (active)
83 | O=C(Nc1ccncc1)Nc1ccc(F)cc1 | 4.69%
84 | CC(C)(C)CC(=O)Nc1nc(C(N)Cc2ccc(C(F)(F)F)cc2)cs1 (stereo not given) | 79.7% (active)
85 | CCCSc1nc2c(c(=O)n(C)c(=O)n2C)n1Cc1ccc(C)cc1 | 34.2% (active)
86 | Oc1ccc2ccc3cccc[n+]3c2c1 | 126% (active)
87 | S=C(NCCCc1cnc[nH]1)NCCCN(Cc1ccc(Cl)c(Cl)c1)c1ccc(Br)cn1 | 26.5% (active)
88 | CCCCCCCCCCOC(=O)Cn1c(COc2ccc(C)cc2)[n+](C)c2ccccc21 | 76.5% (active)
89 | Cc1cccc(NC(=O)C(C)N2C(=O)C3C4CC(C(Br)C4Br)C3C2=O)c1 (stereo not given) | 25.2% (active)
90 | CCOc1ccc(Br)cc1CSC(=N)N | 9.07%
91 | CC(=O)Oc1ccc(Cn2c(C)c(C(=O)NCc3ccc(C#N)cc3)sc2=O)cc1 | 66.2% (active)
92 | COc1ccc(C(=O)CN2C(=O)NC(C)(c3ccc(C)cc3)C2=O)cc1OC (stereo not given) | 20.1% (active)
93 | COc1ccc(OC)c(NC(=S)N2CCc3ccccc3C2)c1 | 0.03%
94 | O=c1cnnc(Nc2ccccc2)[nH]1 | 4.92%
95 | CN(C)CCCN(C(=O)c1ccc(S(=O)(=O)N2CCCc3ccccc32)cc1)c1nc2ccc(F)cc2s1 | 37.7% (active)

From PubChem BioAssay AID651787 (The Scripps Research Institute Molecular Screening Center, 2012)
